Data: ChEMBL document CHEMBL1122702, “Radiohalogen-labeled imaging agents. 3. Compounds for measurement of brain blood flow by emission tomography” (J Med Chem, 1984)

Species: Rattus norvegicus
Experiment: Ratio of distribution of the [131I]-labeled compound at 5 min in rat lung over uptake in blood
Type: ADME, organism-based
Conditions: other tissue
Method in brief: (§1)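 Male Sprague-Dawley rats (200–300 g, fed ad libitum), ether-anesthetized, got a tail-vein bolus of 0.2 mL saline containing 10–20 μCi 131I compound and were decapitated at the stated time. Organs were weighed and gamma-counted against a serially diluted external standard. Organ/blood ratio was calculated from % dose per gram of organ. Animal numbers per time point were 1–4.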
Work on `COc1cc(CC(C)N(C)C)c(OC)cc1I` (stereo not given) yielded a Ratio of 16. Compound `COc1cc(CC(C)N)c(OC)cc1I` (stereo not given) has a Ratio of 47.

Species: Rattus norvegicus
Experiment: Ratio of distribution of the [131I]-labeled compound at 30 min in rat brain over uptake in blood
Type: ADME, organism-based
Conditions: 0.5 h
Method in brief: as §1
Compound `COc1cc(CC(C)N(C)C)c(OC)cc1I` (stereo not given) has a Ratio of 5. In the case of `COc1cc(CC(C)N)c(OC)cc1I` (stereo not given), the Ratio is reported as 6.7.

Species: Rattus norvegicus
Experiment: Ratio of distribution of the [131I]-labeled compound at 30 min in rat heart over uptake in blood
Type: ADME, organism-based
Conditions: other tissue, 0.5 h
Method in brief: as §1
`COc1cc(CC(C)N(C)C)c(OC)cc1I` (stereo not given) gave a Ratio of 2.4. `COc1cc(CC(C)N)c(OC)cc1I` (stereo not given) showed a Ratio of 14.

Species: Rattus norvegicus
Experiment: The distribution of the 131 I-labeled compound at 30 min was evaluated in rat lung as Percent of injected dose per gram in the organ
Type: ADME, organism-based
Conditions: in vivo, 0.5 h
Method in brief: (§2)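 Male Sprague-Dawley rats (200–300 g, free access to food and water), lightly ether-anesthetized and restrained, received a 0.2 mL saline tail-vein bolus of 10–20 μCi 131I-labeled compound. They were decapitated at the stated time, and organs were excised, weighed and gamma-counted. Percent injected dose was determined against a calibrated external standard made by serial dilution of the injectate. n = 1–4 rats.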
Work on `COc1cc(CC(C)N(C)C)c(OC)cc1I` (stereo not given) yielded a Dose of 1.7%. For `COc1cc(CC(C)N)c(OC)cc1I` (stereo not given), the Dose was 2.8%.

Species: Rattus norvegicus
Experiment: The distribution of the 131 I-labeled compound at 30 min was evaluated in rat kidney as Percent of injected dose per gram in the organ
Type: ADME, organism-based
Conditions: in vivo, 0.5 h
Method in brief: as §2
For `COc1cc(CC(C)N(C)C)c(OC)cc1I` (stereo not given), the Dose was 0.9%. `COc1cc(CC(C)N)c(OC)cc1I` (stereo not given) was tested, and the Dose was 1.1%.

Species: Rattus norvegicus
Experiment: The distribution of the 131 I-labeled compound at 5 min was evaluated in rat liver as Percent of injected dose in the total organ
Type: ADME, organism-based
Conditions: in vivo
Method in brief: as §2
Compound `COc1cc(CC(C)N(C)C)c(OC)cc1I` (stereo not given) has a Dose of 16%. `COc1cc(CC(C)N)c(OC)cc1I` (stereo not given) showed a Dose of 5.6%.

Species: Rattus norvegicus
Experiment: The distribution of the 131 I-labeled compound at 30 min was evaluated in rat liver as Percent of injected dose in the total organ
Type: ADME, organism-based
Conditions: in vivo, 0.5 h
Method in brief: as §2
Work on `COc1cc(CC(C)N(C)C)c(OC)cc1I` (stereo not given) yielded a Dose of 12%. `COc1cc(CC(C)N)c(OC)cc1I` (stereo not given) gave a Dose of 10%.

Species: Rattus norvegicus
Experiment: Ratio of distribution of the [131I]-labeled compound at 30 min in rat kidney over uptake in blood
Type: ADME, organism-based
Conditions: other tissue, 0.5 h
Method in brief: as §1
`COc1cc(CC(C)N(C)C)c(OC)cc1I` (stereo not given) gave a Ratio of 8.4. In the case of `COc1cc(CC(C)N)c(OC)cc1I` (stereo not given), the Ratio is reported as 18.

Species: Rattus norvegicus
Experiment: Ratio of distribution of the [131I]-labeled compound at 5 min in rat kidney over uptake in blood
Type: ADME, organism-based
Conditions: other tissue
Method in brief: as §1
With `COc1cc(CC(C)N(C)C)c(OC)cc1I` (stereo not given) the Ratio was 5.5. `COc1cc(CC(C)N)c(OC)cc1I` (stereo not given) showed a Ratio of 17.

Species: Rattus norvegicus
Experiment: The distribution of the 131 I-labeled compound at 5 min was evaluated in rat heart as Percent of injected dose per gram in the organ
Type: ADME, organism-based
Conditions: in vivo
Method in brief: as §2
Compound `COc1cc(CC(C)N(C)C)c(OC)cc1I` (stereo not given) has a Dose of 0.8%. In the case of `COc1cc(CC(C)N)c(OC)cc1I` (stereo not given), the Dose is reported as 0.86%.

Species: Rattus norvegicus
Experiment: Ratio of distribution of the [131I]-labeled compound at 5 min in rat liver over uptake in blood
Type: ADME, organism-based
Conditions: other tissue
Method in brief: as §1
`COc1cc(CC(C)N(C)C)c(OC)cc1I` (stereo not given) gave a Ratio of 5.5. `COc1cc(CC(C)N)c(OC)cc1I` (stereo not given) showed a Ratio of 12.

Species: Rattus norvegicus
Experiment: The distribution of the 131 I-labeled compound at 30 min was evaluated in rat kidney as Percent of injected dose in the total organ
Type: ADME, organism-based
Conditions: in vivo, 0.5 h
Method in brief: as §2
With `COc1cc(CC(C)N(C)C)c(OC)cc1I` (stereo not given) the Dose was 2.4%. `COc1cc(CC(C)N)c(OC)cc1I` (stereo not given) was tested, and the Dose was 2.8%.

Species: Rattus norvegicus
Experiment: The distribution of the 131 I-labeled compound at 30 min was evaluated in rat heart as Percent of injected dose in the total organ
Type: ADME, organism-based
Conditions: in vivo, 0.5 h
Method in brief: as §2
`COc1cc(CC(C)N(C)C)c(OC)cc1I` (stereo not given) showed a Dose of 0.28%. Compound `COc1cc(CC(C)N)c(OC)cc1I` (stereo not given) has a Dose of 0.32%.

Species: Rattus norvegicus
Experiment: The distribution of the 131 I-labeled compound at 5 min was evaluated in rat blood as Percent of injected dose per gram in the organ
Type: ADME, organism-based
Conditions: in vivo
Method in brief: as §2
`COc1cc(CC(C)N(C)C)c(OC)cc1I` (stereo not given) was tested, and the Dose was 0.2%. `COc1cc(CC(C)N)c(OC)cc1I` (stereo not given) showed a Dose of 0.07%.

Species: Rattus norvegicus
Experiment: The distribution of the 131 I-labeled compound at 30 min was evaluated in rat blood as Percent of injected dose per gram in the organ
Type: ADME, organism-based
Conditions: in vivo, 0.5 h
Method in brief: as §2
`COc1cc(CC(C)N(C)C)c(OC)cc1I` (stereo not given) was tested, and the Dose was 0.11%. `COc1cc(CC(C)N)c(OC)cc1I` (stereo not given) gave a Dose of 0.06%.

Species: Rattus norvegicus
Experiment: The distribution of the 131 I-labeled compound at 5 min was evaluated in rat brain as Percent of injected dose per gram in the organ
Type: ADME, organism-based
Conditions: in vivo
Method in brief: as §2
Work on `COc1cc(CC(C)N(C)C)c(OC)cc1I` (stereo not given) yielded a Dose of 1.8%. `COc1cc(CC(C)N)c(OC)cc1I` (stereo not given) gave a Dose of 0.34%.

Species: Rattus norvegicus
Experiment: Ratio of distribution of the [131I]-labeled compound at 30 min in rat lung over uptake in blood
Type: ADME, organism-based
Conditions: other tissue, 0.5 h
Method in brief: as §1
Compound `COc1cc(CC(C)N(C)C)c(OC)cc1I` (stereo not given) has a Ratio of 15. For `COc1cc(CC(C)N)c(OC)cc1I` (stereo not given), the Ratio was 46.

Species: Rattus norvegicus
Experiment: The distribution of the 131 I-labeled compound at 30 min was evaluated in rat heart as Percent of injected dose per gram in the organ
Type: ADME, organism-based
Conditions: in vivo, 0.5 h
Method in brief: as §2
`COc1cc(CC(C)N(C)C)c(OC)cc1I` (stereo not given) was tested, and the Dose was 0.26%. `COc1cc(CC(C)N)c(OC)cc1I` (stereo not given) gave a Dose of 0.29%.

Species: Rattus norvegicus
Experiment: The distribution of the 131 I-labeled compound at 5 min was evaluated in rat liver as Percent of injected dose per gram in the organ
Type: ADME, organism-based
Conditions: in vivo
Method in brief: as §2
`COc1cc(CC(C)N(C)C)c(OC)cc1I` (stereo not given) showed a Dose of 1.1%. Work on `COc1cc(CC(C)N)c(OC)cc1I` (stereo not given) yielded a Dose of 0.83%.

Species: Rattus norvegicus
Experiment: Ratio of distribution of the [131I]-labeled compound at 5 min in rat brain over uptake in blood
Type: ADME, organism-based
Conditions: not given
Method in brief: as §1
`COc1cc(CC(C)N(C)C)c(OC)cc1I` (stereo not given) gave a Ratio of 9. `COc1cc(CC(C)N)c(OC)cc1I` (stereo not given) was tested, and the Ratio was 4.7.

Species: Rattus norvegicus
Experiment: Ratio of distribution of the [131I]-labeled compound at 30 min in rat liver over uptake in blood
Type: ADME, organism-based
Conditions: other tissue, 0.5 h
Method in brief: as §1
`COc1cc(CC(C)N(C)C)c(OC)cc1I` (stereo not given) gave a Ratio of 8.1. In the case of `COc1cc(CC(C)N)c(OC)cc1I` (stereo not given), the Ratio is reported as 13.

Species: Rattus norvegicus
Experiment: Ratio of distribution of the [131I]-labeled compound at 5 min in rat heart over uptake in blood
Type: ADME, organism-based
Conditions: other tissue
Method in brief: as §1
For `COc1cc(CC(C)N(C)C)c(OC)cc1I` (stereo not given), the Ratio was 4. Compound `COc1cc(CC(C)N)c(OC)cc1I` (stereo not given) has a Ratio of 12.

Species: Rattus norvegicus
Experiment: The distribution of the 131 I-labeled compound at 30 min was evaluated in rat brain as Percent of injected dose per gram in the organ
Type: ADME, organism-based
Conditions: in vivo, 0.5 h
Method in brief: as §2
In the case of `COc1cc(CC(C)N(C)C)c(OC)cc1I` (stereo not given), the Dose is reported as 0.55%. With `COc1cc(CC(C)N)c(OC)cc1I` (stereo not given) the Dose was 0.4%.

Species: Rattus norvegicus
Experiment: The distribution of the 131 I-labeled compound at 5 min was evaluated in rat kidney as Percent of injected dose in the total organ
Type: ADME, organism-based
Conditions: in vivo
Method in brief: as §2
`COc1cc(CC(C)N(C)C)c(OC)cc1I` (stereo not given) showed a Dose of 6.8%. `COc1cc(CC(C)N)c(OC)cc1I` (stereo not given) gave a Dose of 3.2%.

Species: Rattus norvegicus
Experiment: The distribution of the 131 I-labeled compound at 30 min was evaluated in rat liver as Percent of injected dose per gram in the organ
Type: ADME, organism-based
Conditions: in vivo, 0.5 h
Method in brief: as §2
`COc1cc(CC(C)N(C)C)c(OC)cc1I` (stereo not given) gave a Dose of 0.89%. In the case of `COc1cc(CC(C)N)c(OC)cc1I` (stereo not given), the Dose is reported as 0.8%.

Species: Rattus norvegicus
Experiment: The distribution of the 131 I-labeled compound at 5 min was evaluated in rat brain as Percent of injected dose in the total organ
Type: ADME, organism-based
Conditions: in vivo
Method in brief: as §2
`COc1cc(CC(C)N(C)C)c(OC)cc1I` (stereo not given) was tested, and the Dose was 3.4%. `COc1cc(CC(C)N)c(OC)cc1I` (stereo not given) was tested, and the Dose was 0.64%.

Species: Rattus norvegicus
Experiment: The distribution of the 131 I-labeled compound at 5 min was evaluated in rat heart as Percent of injected dose in the total organ
Type: ADME, organism-based
Conditions: in vivo
Method in brief: as §2
For `COc1cc(CC(C)N(C)C)c(OC)cc1I` (stereo not given), the Dose was 1.1%. `COc1cc(CC(C)N)c(OC)cc1I` (stereo not given) showed a Dose of 0.92%.

Species: Rattus norvegicus
Experiment: The distribution of the 131 I-labeled compound at 5 min was evaluated in rat kidney as Percent of injected dose per gram in the organ
Type: ADME, organism-based
Conditions: in vivo
Method in brief: as §2
`COc1cc(CC(C)N(C)C)c(OC)cc1I` (stereo not given) was tested, and the Dose was 2.4%. Work on `COc1cc(CC(C)N)c(OC)cc1I` (stereo not given) yielded a Dose of 1.2%.

Species: Rattus norvegicus
Experiment: The distribution of the 131 I-labeled compound at 5 min was evaluated in rat lung as Percent of injected dose per gram in the organ
Type: ADME, organism-based
Conditions: in vivo
Method in brief: as §2
For `COc1cc(CC(C)N(C)C)c(OC)cc1I` (stereo not given), the Dose was 3.1%. Work on `COc1cc(CC(C)N)c(OC)cc1I` (stereo not given) yielded a Dose of 3.3%.

Species: Rattus norvegicus
Experiment: The distribution of the 131 I-labeled compound at 30 min was evaluated in rat brain as Percent of injected dose in the total organ
Type: ADME, organism-based
Conditions: in vivo, 0.5 h
Method in brief: as §2
`COc1cc(CC(C)N(C)C)c(OC)cc1I` (stereo not given) was tested, and the Dose was 1.1%. `COc1cc(CC(C)N)c(OC)cc1I` (stereo not given) gave a Dose of 0.76%.
